The source of these data is article PMC10651777 (Blood, 2022).

One series relates to AML. Conditions: idasa monotherapy, cited from earlier work.
In the next series the test system is MIC-1. The conditions noted are these: day 5 of treatment, 100 mg daily for 5 days, PV; cited from earlier work.
The nature of series [1]: Plasma pharmacokinetics at steady state. It is filed as in vivo, human. Conditions: for Cmax: human, plasma, oral, Mean Cmax, steady state. Put shortly:
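Patients with relapsed/refractory AML or secondary AML received venetoclax daily on days 1–28 (3–5-day ramp-up to 400, 600 or 800 mg) plus idasanutlin 150, 200 or 400 mg daily or 300 mg twice daily on days 1–5 of 28-day cycles. Noncompartmental analysis of venetoclax plasma concentration–time data; summary statistics of steady-state Cmax and trough. Data from 49 patients across 5 cohorts.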

Series [2] concerns Macrophage inhibitory cytokine-1 (MIC-1). Briefly: Serum MIC-1 ELISA. The conditions noted are these: day 5; idasa 150 to 400 mg daily for 5 days. It is filed as in vivo, human. Put shortly:
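Serum from patients with relapsed/refractory or secondary AML on venetoclax plus idasanutlin. Idasanutlin was given daily or twice daily on days 1–5 of 28-day cycles. MIC-1 was quantified by a human GDF-15 immunoassay kit (ELISA).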
In general terms: ELISA stands for enzyme-linked immunosorbent assay.

For series [3], the system named is R/R AML and newly diagnosed patients with AML unfit for intensive chemotherapy. The conditions noted are these: ven monotherapy; cited from earlier work.
Where [4] appears, read: Cohort B1.2.1, n = 5, ven 600 mg, idasa 150 mg.

As usually defined, the Cmax is the peak of the concentration-time curve. Take `COc1cc(C(=O)O)ccc1NC(=O)[C@@H]1N[C@@H](CC(C)(C)C)[C@](C#N)(c2ccc(Cl)cc2F)[C@H]1c1cccc(Cl)c1F` [idasa, idasanutlin]: the All-grade diarrhea rate in the series with AML (400-800 mg twice daily microprecipitated bulk powder) was 91.3%. Besides, in the series with AML, the All-grade nausea rate is on record as 73.9%, the All-grade vomiting rate is 39.1%, the “CR/CRi/MLFS rate (antileukemic response)” value is 21% and the “Rate of grade ≥3 diarrhea” value is recorded as 23.9%. The “Rate of grade ≥3 nausea” value in the series on AML is 0%. Further, the “Plasma MIC-1 levels increase” value in the series with MIC-1 is reported as 4.8 fold. This compound also returned a Cmax in series [1] (400 mg, Cohort B4, n = 8, ven 400 mg, idasa 400 mg) of 7110 ng/mL. The compound further had a Cmax in series [1] (setting [4]) of 3220 ng/mL. Also, the MIC-1 increases in series [2] is 10- to 20 fold.

Regarding `CC1(C)CCC(CN2CCN(c3ccc(C(=O)NS(=O)(=O)c4ccc(NCC5CCOCC5)c([N+](=O)[O-])c4)c(Oc4cnc5[nH]ccc5c4)c3)CC2)=C(c2ccc(Cl)cc2)C1` [ven, Venetoclax], in series [3], the All-grade diarrhea rate was 56%, the All-grade nausea rate is given as 59%, the All-grade vomiting rate was 41% and the “CR/CRi rate (CRc)” value is 19%. In addition, in series [3], the “Rate of grade ≥3 diarrhea” value was 6% and the “Rate of grade ≥3 nausea” value was 6%. In series [1] (setting [4]), this compound displayed a Cmax of 1450 ng/mL. Moreover, the “Impact of the coadministration of idasa on ven pharmacokinetics” value in series [1] (in vivo) was “no significant impact”. Besides, the “Pharmacokinetics of ven in this combination” value in series [1] (vs historical ven monotherapy) is given as “comparable to ven monotherapy”.
